Reference: ChEMBL document CHEMBL3862004, “A Cyclic Tetrapeptide ("Cyclodal") and Its Mirror-Image Isomer Are Both High-Affinity μ Opioid Receptor Antagonists” (J Med Chem, 2016)
Active and inactive are the calls of the source. The rule behind the calls is not given here.

Legend:
[1] = molecular target: Delta-type opioid receptor (Mus musculus) (UniProt P32300); test: Partial agonist activity at delta opioid receptor in mouse vas deferens assessed as inhibition of electrically-stimulated muscle contraction
Procedure, shortened: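 Mouse vas deferens preparation. A [Leu5]enkephalin dose–response curve was run on each preparation as standard, and test IC50 values were normalised to it. Mean of three to four determinations ± SEM.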

[2] = Metabolic stability in rat plasma assessed as compound remaining at 37 degC measured after 15 mins by reverse-phase HPLC analysis
[3] = Selectivity ratio of Ki for KOR in guinea pig brain membrane to Ki for MOR in rat brain membrane; type: cell membranes
Mu-type opioid receptor [4] = molecular target: Mu-type opioid receptor (Cavia porcellus, UniProt P97266); test: Agonist activity at MOR in guinea pig ileum assessed as inhibition of electrically-stimulated muscle contractions
Procedure, shortened: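 Isolated guinea pig ileum preparation; each preparation received a [Leu⁵]enkephalin standard dose–response curve. IC50 values came from concentration–response curves and were normalized to that standard. Values are the mean of three to four determinations ± SEM.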

Rattus norvegicus = species on record: Rattus norvegicus; test: Selectivity ratio of Ki for DOR in rat brain membrane to Ki for MOR in rat brain membrane; type: cell membranes
[5] = molecular target: Delta-type opioid receptor (Rattus norvegicus, UniProt P33533); test: Displacement of [3H]DSLET from DOR in rat brain membrane measured after 2 hrs; type: cell membranes
[6] = Metabolic stability in rat plasma assessed as compound degradation at 37 degC measured after 2 hrs by reverse-phase HPLC analysis; type: ADME, cell-free; settings: read-out: Drug degradation
Procedure, shortened: (§1)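 Peptide at 0.5 mg/mL in 0.01 M phosphate buffer pH 7.4 mixed 1:1 with rat plasma supernatant and incubated at 37 °C. Samples taken at 0, 5, 10, 15, 30 min and 1, 2, 3, 24, 48 h, quenched with acetonitrile and 2% TFA/water. Analysed by reversed-phase C18 HPLC; peak areas expressed as percent of initial.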

[7] = molecular target: Kappa-type opioid receptor (Cavia porcellus, UniProt P41144); test: Displacement of [3H]U69,593 from KOR in guinea pig brain membrane measured after 2 hrs; type: cell membranes
Procedure, shortened: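 Guinea pig brain membranes incubated 2 h at 0 °C with 0.80 nM [3H]U69,593. […] Values are the mean of three to four determinations ± SEM.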

[8] = molecular target: Kappa-type opioid receptor (Cavia porcellus) (UniProt P41144); test: Antagonist activity at KOR in guinea pig ileum assessed as inhibition of U50,488-induced muscle contractions
[9] = molecular target: Mu-type opioid receptor (Cavia porcellus) (UniProt P97266); test: Antagonist activity at MOR in guinea pig ileum assessed as inhibition of TAPP-induced muscle contractions
Procedure, shortened: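 Guinea pig ileum preparation. Ke was derived from the ratio of TAPP IC50 with and without a fixed antagonist concentration. Mean of three to four determinations ± SEM.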

Mu-type opioid receptor [10] = molecular target: Mu-type opioid receptor (Rattus norvegicus, UniProt P33535); test: Displacement of [3H]DAMGO from MOR in rat brain membrane measured after 2 hrs; type: cell membranes
[11] = Metabolic stability in rat plasma at 37 degC measured up to 48 hrs by reverse-phase HPLC analysis; type: ADME, cell-free; procedure, shortened: as §1
[12] = AUC in CD-1 mouse brain at 2 mg/kg, iv by LC-MS/MS analysis; type: ADME, organism-based; settings: in vivo
Procedure, shortened: (§2)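 Male CD1 mice (27 g) given 2 mg/kg iv in saline; brain and plasma sampled at 5, 15, 30, 60, 120 and 240 min. Brain homogenised in PBS pH 7.4, plasma proteins precipitated with acetonitrile/methanol (1:1). Quantitation by LC–MS/MS against internal standard, with standard curves extracted from brain homogenate and fitted by 1/x-weighted linear regression. AUCs were taken from concentration–time curves.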

[13] = Cmax in CD-1 mouse brain at 2 mg/kg, iv measured after 30 mins by LC-MS/MS analysis; type: ADME, organism-based; set-up: dose 2 mg/kg, route intravenous; procedure, shortened: as §2
[14] = AUC in CD-1 mouse plasma at 2 mg/kg, iv by LC-MS/MS analysis; type: ADME, organism-based; procedure, shortened: as §2

Delta-type opioid receptor (Mus musculus), sequence (P32300 whole entry): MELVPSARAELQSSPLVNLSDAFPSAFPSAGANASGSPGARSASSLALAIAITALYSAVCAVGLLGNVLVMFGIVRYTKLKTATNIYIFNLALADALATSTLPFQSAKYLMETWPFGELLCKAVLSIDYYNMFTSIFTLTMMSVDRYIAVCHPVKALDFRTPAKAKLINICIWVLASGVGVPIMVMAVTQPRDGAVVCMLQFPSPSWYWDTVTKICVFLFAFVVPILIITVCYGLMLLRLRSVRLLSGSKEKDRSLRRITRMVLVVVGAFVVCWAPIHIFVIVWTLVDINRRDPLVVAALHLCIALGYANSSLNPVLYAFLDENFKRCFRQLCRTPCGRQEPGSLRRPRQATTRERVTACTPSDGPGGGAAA
Mu-type opioid receptor (Cavia porcellus), sequence (P97266 whole entry): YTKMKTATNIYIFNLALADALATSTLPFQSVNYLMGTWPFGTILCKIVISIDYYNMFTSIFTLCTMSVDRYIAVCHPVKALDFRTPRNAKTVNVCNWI
Delta-type opioid receptor, sequence (P33533 whole entry): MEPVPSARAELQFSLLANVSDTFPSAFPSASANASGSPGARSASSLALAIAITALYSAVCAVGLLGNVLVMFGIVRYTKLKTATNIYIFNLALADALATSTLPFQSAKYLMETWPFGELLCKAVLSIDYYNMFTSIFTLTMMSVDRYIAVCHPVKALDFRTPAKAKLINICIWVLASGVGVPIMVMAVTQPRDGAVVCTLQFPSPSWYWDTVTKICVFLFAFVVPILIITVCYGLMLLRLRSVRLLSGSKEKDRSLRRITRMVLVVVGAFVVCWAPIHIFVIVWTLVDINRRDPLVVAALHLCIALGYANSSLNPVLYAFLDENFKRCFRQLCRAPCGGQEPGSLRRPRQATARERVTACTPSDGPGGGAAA
Kappa-type opioid receptor, sequence (P41144 whole entry): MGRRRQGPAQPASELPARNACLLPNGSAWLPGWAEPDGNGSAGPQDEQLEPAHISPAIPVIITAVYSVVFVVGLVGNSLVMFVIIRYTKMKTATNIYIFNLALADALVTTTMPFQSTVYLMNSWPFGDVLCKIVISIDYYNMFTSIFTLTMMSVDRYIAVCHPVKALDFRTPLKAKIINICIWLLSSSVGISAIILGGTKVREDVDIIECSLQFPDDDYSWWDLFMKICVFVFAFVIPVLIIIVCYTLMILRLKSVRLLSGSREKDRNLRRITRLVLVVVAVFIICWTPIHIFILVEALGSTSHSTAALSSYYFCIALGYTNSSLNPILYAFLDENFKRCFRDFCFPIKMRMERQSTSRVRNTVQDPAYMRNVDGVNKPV
Mu-type opioid receptor (Cavia porcellus, UniProt P97266), sequence (P97266 whole entry): as the sequence (P97266 whole entry) above
Mu-type opioid receptor (Rattus norvegicus, UniProt P33535), sequence (P33535 whole entry): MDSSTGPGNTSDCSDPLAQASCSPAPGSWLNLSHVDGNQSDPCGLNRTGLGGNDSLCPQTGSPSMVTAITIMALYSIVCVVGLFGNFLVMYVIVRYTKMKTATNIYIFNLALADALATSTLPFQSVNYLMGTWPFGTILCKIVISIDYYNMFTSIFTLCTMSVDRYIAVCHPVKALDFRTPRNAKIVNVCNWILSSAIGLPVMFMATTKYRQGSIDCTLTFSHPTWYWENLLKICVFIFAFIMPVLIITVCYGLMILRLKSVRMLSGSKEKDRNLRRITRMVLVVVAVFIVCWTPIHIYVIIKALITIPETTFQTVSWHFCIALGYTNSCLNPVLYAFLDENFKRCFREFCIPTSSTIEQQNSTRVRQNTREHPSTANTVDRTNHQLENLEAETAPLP
Kappa-type opioid receptor (Cavia porcellus), sequence (P41144 whole entry): as the sequence (P41144 whole entry) above

CCCC[C@@H]1NC(=O)[C@H](Cc2ccccc2)NC(=O)[C@@H](CCCNC(=N)N)NC(=O)[C@H](Cc2c(C)cc(O)cc2C)NC1=O
Activity [1]: Active

CC(C)C[C@H](NC(=O)[C@H](Cc1ccccc1)NC(=O)CNC(=O)CNC(=O)[C@@H](N)Cc1ccc(O)cc1)C(=O)O [ENKEPHALIN]
remaining at 0.25 h [2]: < 15%

Cc1cc(O)cc(C)c1C[C@@H]1NC[C@H](CCCCN)NC(=O)[C@H](Cc2ccccc2)NC(=O)[C@@H](CCCNC(=N)N)NC1=O
Ratio Ki [3]: 7
IC50 (Mu-type opioid receptor [4]): 2510 nM
Activity [1]: Active
Ratio Ki (Rattus norvegicus): 47

C[C@@H](O)[C@H](NC(=O)[C@H]1NC(=O)[C@H]([C@@H](C)O)NC(=O)[C@H](CCCN)NC(=O)[C@@H](Cc2c[nH]c3ccccc23)NC(=O)[C@H](Cc2ccc(O)cc2)NC(=O)[C@@H](NC(=O)[C@H](N)Cc2ccccc2)CSSC1(C)C)C(N)=O
Ki [5]: 258 nM
metabolised at 2 h [6]: 25%
Activity [1]: Active
Ki [7]: 14.9 µM

Cc1cc(O)cc(C)c1C[C@@H]1NC(=O)[C@H](CCCCN)NC(=O)[C@H](Cc2ccccc2)NC(=O)[C@@H](CCCCNC(=N)N)NC1=O
Ratio Ki [3]: 23
Activity [1]: Active
Ratio Ki (Rattus norvegicus): 25

Cc1cc(O)cc(C)c1C[C@@H]1NC(=O)C[C@H](CCCCN)NC(=O)[C@H](Cc2ccccc2)NC(=O)[C@@H](CCCNC(=N)N)NC1=O
Ki [5]: 16.7 nM
Ke [8]: 18.2 nM
Ratio Ki [3]: 6
Ke [9]: 10.5 nM
Ki (Mu-type opioid receptor [10]): 0.124 nM
Ratio Ki (Rattus norvegicus): 135
Ki [7]: 0.000786 µM

Cc1cc(O)cc(C)c1C[C@@H]1NC(=O)[C@H](CCCCN)NC(=O)[C@H](Cc2ccccc2)NC(=O)[C@@H](CCCNC(N)=O)NC1=O
Ratio Ki [3]: 165
Ratio Ki (Rattus norvegicus): 52

Cc1cc(O)cc(C)c1C[C@@H]1NC(=O)[C@H](CCCCN)NC(=O)[C@H](Cc2ccccc2)NC(=O)[C@@H](CCCNC(=N)N)NC1=O
Stability [11]: Stable
AUC [12]: 0.052 µg·min/g
Cmax [13]: 0.6 ng/g
AUC [14]: 0.505 ng·h/mL

Cc1cc(O)cc(C)c1C[C@@H]1NC(=O)C(CCCN)NC(=O)[C@H](Cc2ccccc2)NC(=O)[C@@H](CCCNC(=N)N)NC1=O (stereo partly drawn)
Ke [9]: 16.8 nM
Activity [1]: Active
